Non-standard residues stand in square brackets, D forms with d. No end group written: not given here. Dmt = Cc1cc(O)cc(C)c1C[C@H](N)C(=O)O; Orn = NCCC[C@H](N)C(=O)O

The subject of series [1] is HeLa 705 cells. Briefly: Subcellular uptake by spectrofluorometry after isolation of mitochondria. The format is cell-based, human. To be noted: 5 μM, 24 hr; for compartment of main accumulation: membranes, cytosol, mitochondria fractions. The gist of the method:
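HeLa 705 cells grown in flasks for 24 hr, treated 24 hr with fluorescein-labelled peptide, then scraped at about 90% confluence. Reagent-based kit with differential centrifugation (700 × g 10 min, then 12,000 × g 15 min, 4°C) gave membrane, cytosol and mitochondrial fractions. Fluorescein read at […] and normalised to untreated cells. Mean ± SD of three experiments; one-way ANOVA.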

Series [2] can be described thus: Solubility in MilliQ water. Format: physicochemical. The following applies: compared with unlabelled peptide.
A further series relates to cells. The following applies: 1-hr treatment with 1 mM of GSH; cited from earlier work.
Series [3] concerns mitochondrial superoxide in HeLa 705 cells. Briefly: Superoxide anion scavenging assay. The format is cell-based, human. The following applies: 5 μM, 24 hr, MitoSOX fluorescence, mean of three experiments. The gist of the method: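 HeLa 705 cells seeded at 7 × 10³ per well, recovered 24 hr, then exposed to peptide for 24 hr. MitoSOX Red working solution in HBSS/Ca/Mg added for 10 min at 37°C, 5% CO2, in the dark. Cells washed with 0.2% BSA in PBS and read at ex 510/em 580 nm. Signal normalised to antimycin A-treated cells or to a reference peptide. Mean ± SD of three experiments.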

The next series is described as follows: Dynamic light scattering. Format: physicochemical. The following applies: MilliQ H2O or cell culture media, 5 μM. The method in brief:
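Test compound dissolved either in DMEM with 10% FBS or in MilliQ water adjusted to pH 7.4. Dynamic light scattering gave hydrodynamic mean diameter and zeta potential. Data plotted as size distribution by intensity.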

In series [4] the test system is HeLa 705 cells. Briefly: Fluorescence microscopy, cellular uptake and localization. Format: cell-based, human. To be noted: carboxyfluorescein-labelled peptide 5 μM, 4 hr, 200 nM TMRE. The method in brief:
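HeLa 705 cells given carboxyfluorescein-labelled peptides for 4 hr; untreated cells got fresh medium in parallel. Mitochondria stained with 200 nM TMRE (20 min at 37°C per methods; added 30 min pre-imaging per legend) and nuclei with Hoechst 33342 (10 min). Inverted fluorescence microscope with 10×/40× dry and 63× oil objectives, held at 36 ± 1°C. Excitation/emission: Hoechst 346/497 nm, FAM 494/519 nm, TMRE 535/575 nm.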

Series [5] concerns mitochondrial membrane potential in HeLa 705 cells. Briefly: Mitochondrial membrane potential. The format is cell-based, human. To be noted: 5 μM peptide 24 hr, TMRE fluorescence, n = 3; for mitochondrial membrane potential (Δψm) with H2O2 (oxidative stress): H2O2 200 μM for 2 hr. The gist of the method:
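HeLa 705 cells seeded 24 hr ahead and treated 24 hr with peptide. In the stress arm, a 2 hr H2O2 exposure preceded the 24 hr incubation at 37°C, 5% CO2. TMRE added at 400 nM final for 30 min in the dark, then PBS wash and 0.2% BSA in PBS. Read at ex 549/em 575 nm, as percent of untreated cells or untreated + H2O2. FCCP and H2O2 served as controls. Mean ± SD of three experiments; one-way ANOVA.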

The next series relates to different cell lines. The following applies: high concentration (100 μM); cited from earlier work.
For series [6] the following is noted: read-out: EC50 of the hydroxyl radical scavenging reaction; cited from earlier work.
Series [7] deals with HeLa 705 cells. Briefly: WST-1 cell proliferation/viability assay. The format is cell-based, human. The following applies: 20% DMSO in complete growth medium, 24 hr, positive control. The method in brief: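 Cells seeded at 7 × 10³ per well 24 hr ahead, then exposed 24 hr to peptide at several concentrations in complete medium. WST-1 added at 1:10 final dilution after 20 hr and incubated 4 hr. Plate shaken 1 min; formazan read at 450 nm against 650 nm reference. Controls: 20% DMSO (v/v) for 24 hr and H2O2 at two levels. Mean of at least three experiments with SD.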
A general note: Tetrazolium dyes change colour on reduction, which living cells bring about.

Take FAM-Tyr(Me)-Glu-Cys-Gly-NH2 [FAM-UPF25]: in the series with HeLa 705 cells [1], the “compartment of main accumulation” value is recorded as “mainly accumulates in membranes”. In series [2], the “effect of the carboxyfluorescein moiety on solubility” value (“effect … on solubility” below) is reported as “slightly decreased”.
As to glutathione [GSH], the “uptake of GSH in cells” value with cells is given as “≈ 1.5 μM”.
As to “[dR][Dmt][Orn]FY(Me)ECG-NH2 (N-terminus assumed; SMILES COc1ccc(C[C@H](NC(=O)[C@H](Cc2ccccc2)NC(=O)[C@H](CCCN)NC(=O)[C@H](Cc2c(C)cc(O)cc2C)NC(=O)[C@H](N)CCCNC(=N)N)C(=O)N[C@@H](CCC(=O)O)C(=O)N[C@@H](CS)C(=O)NCC(N)=O)cc1) [mtgCPP]”, in series [3], the “improvement of superoxide anion scavenging ability compared with UPF25” value amounted to 3 fold and the “improvement of superoxide anion scavenging ability compared with mtCPP1” value came out at 2 fold. For the same compound, the “aggregation (from DLS size)” value in the series “Dynamic light scattering” is “forming aggregates”. The “mitochondrial localization (merge with TMRE)” value in the series with HeLa 705 cells [4] is listed as “partially targets the mitochondria”. Moreover, the “mitochondrial membrane potential (Δψm) with H2O2 (oxidative stress)” value in [5] is recorded as “close to the healthy situation”.
Take “Y(Me)ECG-NH2 (N-terminus assumed; SMILES COc1ccc(C[C@H](N)C(=O)N[C@@H](CCC(=O)O)C(=O)N[C@@H](CS)C(=O)NCC(N)=O)cc1) [UPF25]”: the “effect on viability of different cell lines” value with different cell lines is “did not affect the viability”. Besides, in series [5], the “mitochondrial membrane potential (Δψm) without H2O2” value is “decreased” and the “mitochondrial membrane potential (Δψm) with H2O2 (oxidative stress)” value is “partially rescue”. The EC50 (commonly the concentration that produces a half-maximal response) in [6] is around 30 nM.
Consider `C[S+](C)[O-]` [DMSO], for which the cell viability entry in the series on HeLa 705 cells [7] is recorded as “approximately 20%”.
With FAM-D-Arg-Dmt-Orn-Phe-NH2 [FAM-mtCPP1], in the series on HeLa 705 cells [1] (carboxyfluorescein F.I., direction not given), the “increase in cytosol fraction between FAM-UPF25 and FAM-mtCPP1” value worked out at 2 fold. Besides, the “effect … on solubility” value in series [2] is reported as “did not decrease the solubility”.
Turning to “FAM-D-Arg-Dmt-Orn-Phe-Tyr(Me)-Glu-Cys-Gly-NH2 [FAM-mtgCPP]”, the “presence in membranes fraction” value in the series with HeLa 705 cells [1] (carboxyfluorescein F.I.) is given as “same extent as FAM-mtCPP1”. In addition, the “compartment of main accumulation” value with HeLa 705 cells [1] was “mainly accumulated in the mitochondria”. For the same compound, in series [2], the “effect … on solubility” value is “did not decrease the solubility”.
